Compound activity as filed in PubChem.
In the library only some 1.2% were active in any assay of this set; here they are far more common.
Glyco luc inh – increase of ERlucT glycosylation luciferase signal, primary screen, N-linked glycosylation inhibitor project, D54 ERlucT cells, luminescence, set 2; D54 ERlucT glycosylation luciferase reporter, 24 h; percent of 100 nM tunicamycin response; reporter increase, % at 12.5 µM; AID 588692, 2011; hit rate 0.23% among 360,000;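 active = mean luciferase reporter signal, scaled so untreated is 0 and the glycosylation-blocking control 100, at or above a set limit in every replicate; inconclusive = mean reaches the limit but not every replicate does; inactive = mean below the limit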;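 also: luciferase carries N-glycosylation sites so blocking glycosylation raises the light; 0% = median of neutral control wells and 100% = median of 100 nM tunicamycin wells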
RAD54 inh – inhibitors of human RAD54 branch migration, primary screen, biochemical, fluorescence, single point; DNA repair and recombination protein RAD54-like (Homo sapiens), Q92698; RAD54 Holliday junction branch migration, FAM/BHQ fluorescence; inhibition, % at 10.4 µM; hit rate 0.14% among 360,000; AID 602329, 2012;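 active = mean normalized replicate activity at least 40 and at least half of replicates scoring 40 or more; inconclusive = only one of the two criteria met; inactive = mean below 40 and under half of replicates reaching 40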;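 also: 0% = median of neutral control wells and 100% = median of positive control wells; inhibitors cause a drop in the FAM fluorescence signal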
NSD2 inh – NSD2 histone methyltransferase inhibitors, primary screen, biochemical, AlphaScreen, single concentration, set 2. AID 743445, 2014. NSD2 peptide methylation, 120 min. hit rate 0.54% among 310,000. inhibition, % at 12.5 µM. Histone-lysine N-methyltransferase NSD2 (Homo sapiens), O96028; in the data active = inhibition above about 50%
RAD52 anneal inh – RAD52 DNA annealing inhibitors, primary screen, biochemical, FRET, single point, set 2; recombinant RAD52 DNA annealing, FRET fluorescence; AID 651710, 2012; DNA repair protein RAD52 homolog (Homo sapiens), P43351; hit rate 0.46% among 360,000; inhibition, % at 18.7 µM;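 active = every replicate showing at least 50% inhibition; inconclusive = mean inhibition at least 50% but not in every replicate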
Target sequence (P43351 whole entry, looked up): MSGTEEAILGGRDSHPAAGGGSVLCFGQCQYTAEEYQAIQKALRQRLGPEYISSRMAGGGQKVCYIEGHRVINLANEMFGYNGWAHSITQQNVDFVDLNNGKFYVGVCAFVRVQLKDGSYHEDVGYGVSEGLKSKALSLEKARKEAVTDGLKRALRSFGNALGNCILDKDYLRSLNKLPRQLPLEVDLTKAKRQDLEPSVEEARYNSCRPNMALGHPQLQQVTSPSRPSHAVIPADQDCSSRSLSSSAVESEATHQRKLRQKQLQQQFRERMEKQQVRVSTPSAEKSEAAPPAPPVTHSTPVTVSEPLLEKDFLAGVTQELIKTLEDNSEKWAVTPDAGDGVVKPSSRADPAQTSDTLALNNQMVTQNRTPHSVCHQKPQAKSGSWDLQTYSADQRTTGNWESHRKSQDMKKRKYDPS
MLL AF4-AF9 inh – inhibitors of AF4 peptide binding to AF9, primary screen, biochemical, AlphaScreen, biotin-AF4 peptide, FLAG-AF9, single point; Protein AF-9 (Homo sapiens), P42568; AID 651704, 2012; hit rate 0.47% among 350,000; inhibition, % at 10 µM;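 active = every replicate reaching a set inhibition limit, whatever the replicate mean, cut at about 25% in these data; inconclusive = mean inhibition reaches that limit but some replicates miss it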;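 also: 0% = plate neutral control median and 100% = total signal loss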
FN deposition inh – inhibitors of fibronectin matrix deposition, primary screen, AH1F cells, Alexa488-fibronectin fluorescence, plate reader. AH1F fibroblasts, overnight. inhibition, % at 12.6 µM. hit rate 0.086% among 350,000. AID 743247, 2014;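 active = mean inhibition across replicates of 30% or more, regardless of how many single replicates reach that level; inconclusive = mean under 30% yet at least half of replicates reach 30%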;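 also: positive control wells lacked labelled fibronectin entirely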
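test system = AH1F fibroblasts assembling fluorescent fibronectin matrix | quantity = 10000 AH1F cells per well | buffer or medium = DMEM plus 2% serum, read in PBS | doses = single dose, pinned | incubation = 1 h cell attachment, overnight exposure to compound and label | detection = fluorescence at 485 nm excitation, 525 nm emission | read-out basis = inhibition from reduced deposited-fibronectin fluorescence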
AlphaScreen intf – AlphaScreen signal interference counter-screen, dose response, artefact control, biochemical, cherry-picked samples, luminescence. shares compounds with MLL AF4-AF9 inh. AC50, µM (highest dose often 12 µM), without a hit: at the highest dose activity change, negative = inhibition. hit rate 45% among 530; cut-off not given, nearly all actives have AC50 up to about 14 µM
Starred values were filed as active, the others as inactive; ? = inconclusive; / = no result shown.

SMILES	Glyco luc inh	RAD54 inh	NSD2 inh	RAD52 anneal inh	MLL AF4-AF9 inh	FN deposition inh	AlphaScreen intf
O=S(=O)(c1cccs1)N1CCCCN2[C@H](C1)[C@H](c1ccc(C3=CCCC3)cc1)[C@@H]2CO	/	-8.5	/	-15.8	-2.6	/	/
N=C1C=CC(=C(c2ccc(N)cc2)c2ccc(N)cc2)C=C1	?	/	/	3.0	45.0*	-10.3	10.9µM*
CCCNC(=O)N1C[C@@H](O)COC[C@H]2O[C@H](CC(=O)NCc3ccncn3)CC[C@@H]21	/	-6.6	/	2.3	-4.0	-4.4	/
CCOC(=O)c1ccc2nc(C)c(C)nc2c1	2.0	/	4.6	-21.9	0.6	-4.1	/
C[C@@H]1ON(C)[C@H]2C[C@H]3c4[nH]c5ccc(-c6ccc7c(c6)OCO7)cc5c4CCN3C[C@@H]12	-4.8	4.9	/	-4.8	30.7*	/	-15.0%
COc1ccc2c3c(n(C)c2c1)[C@@H](CO)N(S(=O)(=O)c1ccc(C)cc1)CC31CN(S(=O)(=O)c2ccc(C)cc2)C1	/	/	/	/	-0.5	/	/
CN(C)CCNc1nc2sc3c(c2c(=O)n1CCc1ccccc1)CCCCC3	7.5	9.1	12.1	23.9	31.3*	5.2	-7.5%
COc1ccc(NC2=C(NCCO)C(=O)c3ccccc3C2=O)cc1	21.1	/	/	0.6	56.3*	5.6	13.8µM*
Cc1ccsc1/C=N/N1CCN(c2ccccc2)CC1	0.7	-1.8	-1.1	-11.7	10.3	/	/
Cn1c(C(=O)NCCCN2CCc3ccccc3C2)cc2c(=O)n(C)c3ccccc3c21	3.2	19.2	/	20.0	3.8	1.0	/
COc1cc(O)c(C(CCN2CCN(c3ccccc3)CC2)c2ccc(N(C)C)cc2)c(OC)c1 (centres undefined)	-3.9	3.3	/	-7.3	49.8*	-7.8	-22.9%
Cc1ccc(C(=O)Nc2ccc(NC(=O)c3ccc(C)o3)cc2)o1	-1.4	/	0.9	-9.7	4.5	2.2	/
Oc1cc(-c2ccncc2)cc2cccnc12	-11.8	8.2	/	-18.9	28.8*	24.3	9.1µM*
CC(=Nc1ccc(C)cc1C)c1sc2ccccc2c1O	-15.4	/	-10.4	-122.3	32.5*	6.7	-23.5%
Cc1cccc(NC2=C(NCCO)C(=O)c3ccccc3C2=O)c1	3.7	-5.0	41.3	-7.1	48.6*	0.8	-25.5%
CCCC(=O)NC(c1ccc(N(C)C)cc1)c1ccc2cccnc2c1O (centres undefined)	-10.6	0.2	7.4	-15.7	50.1*	16.3	1.51µM*
COCCOC(=O)N1C(=O)[C@@]2(c3cc(C#CCCO)ccc31)[C@H](c1ccccc1OCCO)N1[C@H](c3ccccc3)[C@H](c3ccccc3)OC(=O)[C@H]1[C@@H]2C(=O)N1CCN(c2ncccn2)CC1	/	0.1	/	13.9	-0.3	/	/
CC1(C)CN(c2ccc(CC#N)cc2)C1=O	1.9	/	0.3	-10.2	-1.7	6.0	/
CCCNC(=O)C[C@H]1C[C@H]2c3cc(NC(=O)COC)ccc3O[C@H]2[C@@H](CO)O1	/	-33.4	/	-7.3	-3.2	/	/
COc1ccc(-n2cc(CNCCc3cnc[nH]3)c(-c3cccc(F)c3)n2)cc1	4.3	/	16.2	-26.7	29.7*	/	-19.4%
C[C@@H]1CN([C@@H](C)CO)C(=O)c2cc(C#CC3CC3)cnc2O[C@@H]1CN(C)Cc1ccccn1	/	0.3	/	16.1	-4.0	4.2	/
C[C@@H]1CCCCO[C@H](CN(C)C(=O)C2CCCCC2)[C@@H](C)CN([C@@H](C)CO)C(=O)c2cc(NC(=O)CCCN(C)C)ccc2O1	/	6.4	/	/	/	/	/
COc1ccc(S(=O)(=O)Nc2ccc3c(c2)CC(=O)N([C@@H](C)CO)C[C@H](C)[C@H](CN(C)S(=O)(=O)c2ccccc2)O3)cc1	/	-4.0	/	/	/	/	/
Cc1ccnc(NC(c2cccnc2)c2ccc3cccnc3c2O)c1 (centres undefined)	3.9	/	0.0	1.5	82.0*	13.4	1.49µM*
Nc1ccc(N)c(C(=O)O)c1	3.7	2.5	/	/	26.7*	-10.5	-8.0%
SMILES	Glyco luc inh	RAD54 inh	NSD2 inh	RAD52 anneal inh	MLL AF4-AF9 inh	FN deposition inh	AlphaScreen intf
COc1ccccc1NC(c1cccnc1)c1ccc2cccnc2c1O (centres undefined)	19.9	2.4	-0.5	-6.4	47.5*	9.2	-25.1%
CO[C@H]1CN(C)C(=O)c2cc(NC(=O)C3CCCCC3)ccc2OC[C@H](C)N(Cc2nccs2)C[C@@H]1C	/	-6.0	/	5.7	0.6	0.0	/
Cc1ccsc1/C=N/N1CCN(Cc2ccccc2)CC1	1.7	3.2	7.2	1.8	27.2*	4.4	-17.1%
Cn1cc(CN2CCC(C(=O)NC(c3ccc(F)cc3)c3ccc4ccccc4n3)CC2)c2ccccc21 (centres undefined)	-3.7	12.3	13.1	25.8	25.3*	2.5	-34.2%
Cc1ccc2ccc(C(Nc3cccc(C(F)(F)F)c3)c3cccnc3)c(O)c2n1 (centres undefined)	0.5	-3.3	2.9	-6.7	33.1*	-1.6	-17.4%
COc1cccc(NC2=C(NCCO)C(=O)c3ccccc3C2=O)c1	9.8	-10.9	24.7	-6.7	37.7*	10.1	13.6µM*
CCOC(=O)C(=Cc1ccc(-c2ccsc2C(=O)OC)o1)C(=O)OCC	?	-0.5	1.3	/	/	-4.1	/
C[C@@H]1CCCCO[C@H](CN(C)Cc2ccc(C(=O)O)cc2)[C@@H](C)CN([C@H](C)CO)C(=O)c2cc(NC(=O)c3ccncc3)ccc2O1	/	6.3	/	48.5	-2.0	/	/
CC(=O)N(C)C[C@@H]1Oc2ncc(-c3ccc(C)cc3)cc2C(=O)N([C@H](C)CO)C[C@@H]1C	/	5.2	/	-8.5	-3.7	/	/
C[C@@H]1CCCCO[C@H](CN(C)C(=O)NC2CCCCC2)[C@H](C)CN([C@@H](C)CO)C(=O)c2cc(NS(C)(=O)=O)ccc2O1	/	-3.5	/	/	/	4.3	/
CCCNC(=O)Nc1ccc2c(c1)OC[C@@H](C)N(C(=O)C1CCCC1)C[C@@H](C)[C@H](OC)CN(C)C2=O	/	/	/	/	/	-3.4	/
COc1ccc(CN2CC3(C2)CN(Cc2ccc4c(c2)OCO4)[C@H](CO)c2[nH]c4cc(OC)ccc4c23)cc1	/	/	/	/	35.7*	/	-28.2%
COc1ccc(NC(=O)N(C)C[C@H]2Oc3ncc(-c4cccnc4)cc3C(=O)N([C@H](C)CO)C[C@@H]2C)cc1	/	3.7	/	1.9	-2.5	/	/
Cc1ccnc(NC(c2ccsc2)c2ccc3ccc(C)nc3c2O)c1 (centres undefined)	-2.2	8.3	2.3	-15.2	55.1*	/	-12.7%
CNC[C@H]1OCCCC[C@H](C)Oc2ccc(NC(=O)c3ccccc3)cc2C(=O)N([C@H](C)CO)C[C@@H]1C	/	-6.6	/	-137.9	1.6	/	/
